Assay results: ChEMBL document CHEMBL1151731, “Targeting pro-invasive oncogenes with short chain fatty acid-hexosamine analogues inhibits the mobility of metastatic MDA-MB-231 breast cancer cells” (J Med Chem, 2008)
The source made the active and inactive calls.

Key:
[1] = test system: MDA-MB-231; test: Antiproliferative activity against human MDA-MB-231 cells by Coulter counting analysis; assay type: functional, cell-based
In short: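 MDA-MB-231 cells grown in RPMI-1640 with 10% FBS and plated at 27000 cells/cm² with compound added at plating from EtOH stock (final EtOH 0.4% v/v). Incubated 3 days at 37 °C, 5% CO₂. Viable cells trypsinized and counted on a Coulter counter. SEM, n ≥ 3.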

[2] = test system: MDA-MB-231; test: Decrease in MUC1 mRNA transcription in human MDA-MB-231 cells by qRT-PCR; assay type: functional, cell-based
In short: (§1)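 MDA-MB-231 RNA extracted with Trizol, DNase-treated and column-purified. qRT-PCR with Ct values in quadruplicate; relative expression by 2^-ΔΔCt from average Ct. Amplicons verified by agarose gel electrophoresis.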

[3] = biological target: T1, Histone deacetylase (Homo sapiens) (UniProt Q13547+O15379+Q9UBN7+Q92769+Q9UQL6+Q8WUI4+Q9BY41+Q96DB2+P56524+Q9UKV0+Q969S8); test: Inhibition of HDAC in human MDA-MB-231 cells assessed as decrease in MUC1 mRNA expression qRT-PCR; assay type: cell-based
[4] = test system: MDA-MB-231; test: Growth inhibition of human MDA-MB-231 cells assessed as rounded-up morphology after 3 days by phase contrast micrograph
[5] = test system: HEK293; test: Inhibition of NF-kappaB transcriptional activity in human HEK AD293 cells at 125 uM by luciferase reporter gene assay; assay type: cell-based; design: scale not given: the % may be the effect or the level left
In short: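 HEK AD293 cells (DMEM, 10% FBS) lipofected with an NF-κB consensus luciferase reporter plus an equal mass of SV-promoter β-galactosidase plasmid. Replated after 24 h recovery and treated with compound. Luciferase read by chemiluminescence and β-galactosidase colorimetrically; activity expressed as their ratio. SEM of independent experiments in triplicate.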

[6] = test system: MDA-MB-231; test: Inhibition of human MDA-MB-231 cells invasion at 50 uM after 2 days by Boyden chamber assay; assay type: functional, cell-based
In short: (§2)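 Cells pretreated 2 or 3 days with compound (final EtOH 0.4% v/v), then trypsinized and resuspended in serum-free RPMI-1640. 50000 viable cells per chamber (equal loading confirmed by WST-8) in modified Boyden chambers. Migration measured through 8.0 µm pores toward a serum gradient; invasion through a Matrigel layer. After 24 h at 37 °C, cells were stained with Diff-Quik and counted. Viability rechecked by WST-8 at 24 h. SEM of technical replicates (n = 6 or 3); double-sided t test.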

[7] = biological target: T1, Histone deacetylase (Homo sapiens); test: Inhibition of HDAC in human MDA-MB-231 cells assessed as increase in p21 mRNA level by qRT-PCR; assay type: cell-based
[8] = test system: MDA-MB-231; test: Induction of salic acid production in human MDA-MB-231 cells by periodate-resorcinal assay; assay type: functional, cell-based
In short: (§3)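 Periodate-resorcinol assay for total sialic acid, adapted to small volumes. Treated cells were trypsinized, washed and resuspended in PBS, Coulter-counted, and lysed by three freeze-thaw cycles. Readings taken within five minutes. Molecules per cell calculated from the harvested cell number and a sialic acid standard curve run alongside. SEM, n ≥ 3.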

[9] = test system: MDA-MB-231; test: Inhibition of human MDA-MB-231 cells invasion at 150 uM after 2 days by Boyden chamber assay; assay type: functional, cell-based; in short: as §2
[10] = test system: MDA-MB-231; test: Effect on proteosomal activity of human MDA-MB-231 cells measured after 3 days in absence of epoxomicin; assay type: functional, cell-based
In short: (§4)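 Viable MDA-MB-231 cells (100000 in 100 µL RPMI) incubated with a succinyl luminogenic proteasome substrate; activity expressed as luminescence normalized to untreated controls. Analogue exposure 3 days; epoxomicin control exposure 6 h. SEM of independent experiments in triplicate.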

[11] = test system: MDA-MB-231; test: Inhibition of human MDA-MB-231 cells invasion at 50 uM after 3 days by Boyden chamber assay; assay type: functional, cell-based; in short: as §2
[12] = test system: MDA-MB-231; test: Reduction of endogenous NFKB1 (p105) mRNA level in human MDA-MB-231 cells; assay type: functional, cell-based
[13] = test system: MDA-MB-231; test: Suppression of CXCR4 mRNA in human MDA-MB-231 cells after 3 days by qRT-PCR; assay type: functional, cell-based
In short: (§5)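 Cells exposed 3 days to compound. RNA extracted with Trizol, DNase-treated and column-purified. qRT-PCR with Ct measured in quadruplicate; relative expression by the 2^-ΔΔCt method. Products checked on agarose gel. SEM of independent experiments done in triplicate.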

[14] = test system: MDA-MB-231; test: Inhibition of proteosomal activity of human MDA-MB-231 cells measured after 6 hrs in presence of epoxomicin; assay type: functional, cell-based; in short: as §4
[15] = test system: MDA-MB-231; test: Suppression of pro-MMP9 mRNA level in human MDA-MB-231 cells after 3 days by qRT-PCR; assay type: functional, cell-based; in short: as §5
[16] = test system: MDA-MB-231; test: Inhibition of NF-kappaB transcriptional activity in human MDA-MB-231 cells at 125 uM by luciferase reporter gene assay; assay type: cell-based; design: scale not given: the % may be the effect or the level left
In short: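 MDA-MB-231 cells electroporated with an NF-κB luciferase reporter plus an equal mass of SV-promoter β-galactosidase plasmid. Replated after 24 h recovery and treated with compound. NF-κB transactivation taken as the luciferase to β-galactosidase activity ratio. SEM of independent experiments in triplicate.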

[17] = test system: MDA-MB-231; test: Decrease in MMP9 gelatinase activity in human MDA-MB-231 cells after 3 days by Zymogram assay; assay type: functional, cell-based
[18] = biological target: T1, Histone deacetylase (Homo sapiens); test: Inhibition of HDAC in human MDA-MB-231 cells assessed as increase in histone H3 acetylation after 2 days by densitometry
[19] = test system: MDA-MB-231; test: Inhibition of human MDA-MB-231 cells migration at 50 uM after 3 days by Boyden chamber assay; assay type: functional, cell-based; in short: as §2
[20] = test system: MDA-MB-231; test: Inhibition of human MDA-MB-231 cells invasion at 50 uM by Boyden chamber assay; assay type: functional, cell-based
[21] = test system: MDA-MB-231; test: Inhibition of human MDA-MB-231 cells migration at 50 uM by Boyden chamber assay; assay type: functional, cell-based
[22] = test system: MDA-MB-231; test: Growth inhibition of human MDA-MB-231 cells after 3 to 5 days; assay type: functional, cell-based
In short: (§6)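 Proliferation followed over time up to 15 days in MDA-MB-231 cells (RPMI-1640, 10% FBS, 37 °C, 5% CO₂). Compound added at plating from EtOH stock, final EtOH 0.4% v/v. Data averaged from triplicate experiments.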

[23] = test system: MDA-MB-231; test: Increase in MUC1 mRNA transcription in human MDA-MB-231 cells by qRT-PCR; assay type: functional, cell-based; in short: as §1
[24] = test system: MDA-MB-231; test: Growth inhibition of human MDA-MB-231 cells after 15 days; assay type: functional, cell-based; in short: as §6
[25] = test system: MDA-MB-231; test: Enhancement of NFkappaB1 level in human MDA-MB-231 cells by qRT-PCR; assay type: functional, cell-based; in short: as §1
[26] = test system: MDA-MB-231; test: Downregulation of CXCR4 in human MDA-MB-231 cells by qRT-PCR; assay type: functional, cell-based
[27] = test system: MDA-MB-231; test: Cytotoxicity against human MDA-MB-231 cells at >= 150 uM; assay type: functional, cell-based
[28] = test system: MDA-MB-231; test: Increase in sialic acid production in human MDA-MB-231 cells by periodate-resorcinal assay; assay type: functional, cell-based; in short: as §3
[29] = test system: MDA-MB-231; test: Suppression of MUC1 transcription in human MDA-MB-231 cells by qRT-PCR; assay type: functional, cell-based; in short: as §1
[30] = test system: MDA-MB-231; test: Increase in human MDA-MB-231 cells invasion at 10 mM; assay type: functional, cell-based
[31] = test system: MDA-MB-231; test: Increase in human MDA-MB-231 cells invasion at 30 mM; assay type: functional, cell-based
[32] = test system: MDA-MB-231; test: Increase in intracellular sialic acid production in human MDA-MB-231 cells at 50 mM; assay type: functional, cell-based
[33] = test system: HEK AD293 (Homo sapiens); test: Inhibition of NF-kappaB transcriptional activity in human HEK AD293 cells by luciferase reporter gene assay

Measured: Activity

CCCC(=O)OC[C@H]1OC(OC(=O)CCC)[C@@H](NC(C)=O)[C@@H](OC(=O)CCC)[C@@H]1OC(=O)CCC (stereo partly specified)
75%: [5] | [16]
inactive: [10] | [15]
active: [1] | [2] | [3] | [4] | [6] | [7] | [8] Dose-dependent effect | [9] | [11] | [12] | [13] | [14] | [17] Dose-dependent effect | [18] | [19]

CCCC(=O)OC[C@H]1OC(OC(=O)CCC)[C@@H](OC(=O)CCC)[C@@H](OC(=O)CCC)[C@@H]1OC(=O)CCC (stereo partly specified)
active: [1] | [7] | [13] | [14] | [15] | [18]
inactive: [3] | [8] | [10] | [12] | [20] | [21]

CCCC(=O)OC[C@@H](OC(=O)CCC)[C@@H](OC(=O)CCC)[C@@H]1OC(OC(=O)CCC)(C(=O)OC)C[C@H](OC(=O)CCC)[C@@H]1NC(C)=O (stereo partly specified)
active: [22] | [23] | [25] | [26]
inactive: [24]

CCCC(=O)O
active: [7] | [18]

CCCC(=O)OC[C@H]1OC(O)[C@@H](NC(C)=O)[C@@H](OC(=O)CCC)[C@@H]1OC(=O)CCC (stereo partly specified)
active: [27] | [28] | [29]

CC(=O)N[C@H](C=O)[C@@H](O)[C@H](O)[C@H](O)CO
active: [30] | [32]
inactive: [31]

CCCC(=O)OC1O[C@H](CO)[C@@H](OC(=O)CCC)[C@H](OC(=O)CCC)[C@@H]1NC(C)=O (stereo partly specified)
inactive: [33]
active: [28]
